Laboratory results: paper PMC4079330 (Journal of Medicinal Chemistry, 2014)

Tests used:
Type in all cases: cell-based
RAW 264.7 cells = test: WST1 cell viability assay; conditions: concentrations up to 100 μM
Method in brief: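 Viability was read at every concentration tested in the NO assay, in RAW 264.7 cells given 20 ng/mL LPS plus a range of test compound concentrations. LC50 was taken as the concentration giving 50% cell viability. Test compound purity was above 95% by 1H NMR.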

[1] = test system: iNOS (NOS2) mRNA in RAW 264.7 cells; test: Quantitative RT-PCR of iNOS mRNA, LPS; conditions: 20 ng/mL LPS, 20 h, maximal decrease over tested concentrations
Method in brief: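 Quantitative real-time PCR for iNOS mRNA in RAW 264.7 cells co-incubated with 20 ng/mL LPS and a range of test compound concentrations for 20 h. Values expressed as fold change, with ligand-induced cells set to 1. Three biological replicates, each in technical duplicate, were averaged, with standard deviation as error.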

[2] = test system: iNOS protein in RAW 264.7 cells; test: Western blot of iNOS protein; conditions: 20 ng/mL LPS, normalized to GAPDH
[3] = test system: NF-κB activation through TLR4 in HEK 293T cells; test: SEAP reporter assay, LPS; conditions: 20 ng/mL LPS, concentrations up to 100 μM
[4] = test system: NF-κB activation through TLR3 in HEK 293T cells; test: SEAP reporter assay, Poly I:C; conditions: 2.5 μg/mL Poly I:C, concentrations up to 100 μM
[5] = test system: NF-κB signaling through tumor necrosis factor receptor (TNFR) in HEK 293T cells; test: SEAP reporter assay, TNF-α; conditions: 50 ng/mL TNF-α
TNF-α in RAW 264.7 cells = test: TNF-α ELISA; conditions: supernatant from nitric oxide plates

Compound: CC(C)(C)OC(=O)N(Cc1ccco1)C(=O)c1ccc(CN2C(=O)c3ccccc3S2(=O)=O)cc1 [compound 103, tert-butyl N-(furan-2-ylmethyl)-N-{4-[(1,1,3-trioxo-2,3-dihydro-1λ^6,2-benzothiazol-2-yl)methyl]benzoyl}carbamate]
- cytotoxicity (RAW 264.7 cells): no cytotoxicity
- decrease of iNOS mRNA [1]: up to 67%
- iNOS protein expression [2]: reduces iNOS protein expression in a dose-dependent fashion
- NF-κB activation (SEAP) [3]: did not down-regulate NF-κB activation
- NF-κB activation (SEAP) [4]: did not down-regulate NF-κB activation
- NF-κB signaling (SEAP) [5]: unaffected
- TNF-α cytokine levels (TNF-α in RAW 264.7 cells): no change in TNF-α cytokine levels
